Test results as given in ChEMBL document CHEMBL1144856, “Design, synthesis, and biological evaluation of 1-(4-sulfamylphenyl)-3-trifluoromethyl-5-indolyl pyrazolines as cyclooxygenase-2 (COX-2) and lipoxygenase (LOX) inhibitors” (Bioorg Med Chem, 2008).

target: T1, Polyunsaturated fatty acid 5-lipoxygenase (Homo sapiens) (UniProt P09917); test: Inhibition of LOX5 from human PBML cells at 10 uM by enzyme immuno assay; format: cell-based
T1 sequence (whole entry): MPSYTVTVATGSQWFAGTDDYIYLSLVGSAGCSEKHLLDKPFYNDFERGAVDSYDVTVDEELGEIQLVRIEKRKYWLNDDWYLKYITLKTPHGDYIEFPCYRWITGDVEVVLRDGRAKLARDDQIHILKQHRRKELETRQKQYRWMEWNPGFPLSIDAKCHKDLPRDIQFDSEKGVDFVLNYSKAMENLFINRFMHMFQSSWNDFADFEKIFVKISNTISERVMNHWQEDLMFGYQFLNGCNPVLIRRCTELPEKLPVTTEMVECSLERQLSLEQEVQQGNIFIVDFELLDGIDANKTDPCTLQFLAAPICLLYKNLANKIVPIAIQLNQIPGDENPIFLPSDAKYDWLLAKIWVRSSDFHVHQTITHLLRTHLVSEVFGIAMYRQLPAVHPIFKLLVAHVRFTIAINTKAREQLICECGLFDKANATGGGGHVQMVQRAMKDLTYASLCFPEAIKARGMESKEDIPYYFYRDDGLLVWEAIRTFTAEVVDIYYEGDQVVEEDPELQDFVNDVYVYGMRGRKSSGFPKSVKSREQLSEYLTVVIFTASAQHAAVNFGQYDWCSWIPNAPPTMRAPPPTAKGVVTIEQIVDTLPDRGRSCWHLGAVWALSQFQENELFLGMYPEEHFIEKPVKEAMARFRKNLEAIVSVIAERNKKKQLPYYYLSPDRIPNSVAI
Procedure, shortened: (§1)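 Run by a contract lab. Enzyme sources: human PBML cells (LOX-5), human platelets (LOX-12), rabbit reticulocytes (LOX-15). Substrates: endogenous arachidonic acid (LOX-5), added arachidonic acid (LOX-12), linoleic acid (LOX-15). Inhibition read as LTB4 (LOX-5), 12-HETE (LOX-12) or 15-HETE (LOX-15), quantified by EIA and spectrophotometrically.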

Row | SMILES | inhibition
1 | NS(=O)(=O)c1ccc(N2N=C(C(F)(F)F)CC2c2c[nH]c3c(Cl)cccc23)cc1 (stereo in doubt; 5f) | 94%
2 | NS(=O)(=O)c1ccc(N2N=C(C(F)(F)F)CC2c2c[nH]c3ccccc23)cc1 (stereo in doubt; 5a) | 41%
3 | CS(=O)(=O)c1ccc(C2=C(c3ccccc3)C(=O)OC2)cc1 | 11%
4 | NS(=O)(=O)c1ccc(N2N=C(C(F)(F)F)CC2c2c[nH]c3cc(Cl)ccc23)cc1 (centres undefined) | 51%

species: Ovis aries; test: Selectivity ratio of IC50 for ovine COX1 to IC50 for ovine COX2
Procedure, shortened: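 Purified hematin-reconstituted ovine COX-1 and COX-2 (six units each) in Tris–HCl 0.1 M pH 8.0, 5 mM EDTA, 2 mM phenol. Enzymes were preincubated 1 h at room temperature with inhibitor in DMSO, then given arachidonic acid for 2 min at 37 °C. PGF2α from SnCl2 reduction of PGH2 was read by EIA. IC50s are means of duplicates; ratio is COX-1 IC50/COX-2 IC50.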

Row | SMILES | Ratio IC50
5 | NS(=O)(=O)c1ccc(N2N=C(C(F)(F)F)CC2c2c[nH]c3c(Cl)cccc23)cc1 (single isomer, unassigned; enantiomer 1) | > 345
6 | N#Cc1ccc2[nH]cc(C3CC(C(F)(F)F)=NN3c3ccc(S(N)(=O)=O)cc3)c2c1 (centres undefined) | 0
7 | N#Cc1ccc2c(C3CC(C(F)(F)F)=NN3c3ccc(S(N)(=O)=O)cc3)c[nH]c2c1 (centres undefined) | 0
8 | NS(=O)(=O)c1ccc(N2N=C(C(F)(F)F)CC2c2c[nH]c3cc(F)ccc23)cc1 (centres undefined) | 0
9 | Nc1cccc2c(C3CC(C(F)(F)F)=NN3c3ccc(S(N)(=O)=O)cc3)c[nH]c12 (centres undefined) | > 42
10 | NS(=O)(=O)c1ccc(N2N=C(C(F)(F)F)CC2c2c[nH]c3ccc(C(=O)O)cc23)cc1 (centres undefined) | 0
11 | NS(=O)(=O)c1ccc(N2N=C(C(F)(F)F)CC2c2c[nH]c3c([N+](=O)[O-])cccc23)cc1 (centres undefined) | 0
12 | NS(=O)(=O)c1ccc(N2N=C(C(F)(F)F)CC2c2c[nH]c3c(Cl)cccc23)cc1 (stereo in doubt; 5f) | > 26
13 | COc1cccc2[nH]cc(C3CC(C(F)(F)F)=NN3c3ccc(S(N)(=O)=O)cc3)c12 (centres undefined) | 12
14 | NS(=O)(=O)c1ccc(N2N=C(C(F)(F)F)CC2c2c[nH]c3cc([N+](=O)[O-])ccc23)cc1 (centres undefined) | 0
15 | NS(=O)(=O)c1ccc(N2N=C(C(F)(F)F)CC2c2c[nH]c3ccc(F)cc23)cc1 (centres undefined) | > 8
16 | NS(=O)(=O)c1ccc(-n2nc(C(F)(F)F)cc2-c2c[nH]c3ccccc23)cc1 | 0
17 | Nc1cccc2[nH]cc(C3CC(C(F)(F)F)=NN3c3ccc(S(N)(=O)=O)cc3)c12 (centres undefined) | 0
18 | NS(=O)(=O)c1ccc(N2N=C(C(F)(F)F)CC2c2c[nH]c3ccccc23)cc1 (stereo in doubt; 5a) | > 72
19 | NS(=O)(=O)c1ccc(N2N=C(C(F)(F)F)CC2c2c[nH]c3cc(Cl)ccc23)cc1 (centres undefined) | 0

target: T2, Prostaglandin G/H synthase 1 (Ovis aries, UniProt P05979); test: Inhibition of ovine COX1 by enzyme immuno assay
T2 sequence (P05979 whole entry): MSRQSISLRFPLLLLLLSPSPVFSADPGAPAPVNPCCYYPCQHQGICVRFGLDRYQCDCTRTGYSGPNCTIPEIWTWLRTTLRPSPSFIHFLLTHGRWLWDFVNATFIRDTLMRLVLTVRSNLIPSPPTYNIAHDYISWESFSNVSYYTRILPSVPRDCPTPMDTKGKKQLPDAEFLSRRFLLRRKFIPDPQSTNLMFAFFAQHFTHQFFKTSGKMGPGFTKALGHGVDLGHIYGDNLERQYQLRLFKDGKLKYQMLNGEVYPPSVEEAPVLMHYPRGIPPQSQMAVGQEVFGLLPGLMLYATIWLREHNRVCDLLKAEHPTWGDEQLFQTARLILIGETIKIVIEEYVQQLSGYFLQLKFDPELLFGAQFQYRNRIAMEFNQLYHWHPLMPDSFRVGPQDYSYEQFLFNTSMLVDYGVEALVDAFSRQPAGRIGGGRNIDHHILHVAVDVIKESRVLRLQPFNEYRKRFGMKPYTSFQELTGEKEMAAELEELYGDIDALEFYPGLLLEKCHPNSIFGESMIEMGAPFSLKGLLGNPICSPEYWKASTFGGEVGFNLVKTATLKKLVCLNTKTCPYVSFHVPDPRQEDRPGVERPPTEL
Procedure, shortened: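 Hematin-reconstituted purified ovine COX-1 (six units) in 0.1 M Tris-HCl pH 8.0 with 5 mM EDTA and 2 mM phenol. Pre-incubated 1 h at room temperature with inhibitor in DMSO, then arachidonic acid added for 2 min at 37 °C. PGH2 was reduced with stannous chloride and PGF2α measured by EIA. Run in duplicate; IC50 is the mean of the duplicates.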

Row | SMILES | IC50
20 | N#Cc1ccc2[nH]cc(C3CC(C(F)(F)F)=NN3c3ccc(S(N)(=O)=O)cc3)c2c1 (centres undefined) | > 100 µM
21 | N#Cc1ccc2c(C3CC(C(F)(F)F)=NN3c3ccc(S(N)(=O)=O)cc3)c[nH]c2c1 (centres undefined) | > 100 µM
22 | NS(=O)(=O)c1ccc(N2N=C(C(F)(F)F)CC2c2c[nH]c3cc(F)ccc23)cc1 (centres undefined) | > 100 µM
23 | Nc1cccc2c(C3CC(C(F)(F)F)=NN3c3ccc(S(N)(=O)=O)cc3)c[nH]c12 (centres undefined) | > 100 µM
24 | NS(=O)(=O)c1ccc(N2N=C(C(F)(F)F)CC2c2c[nH]c3ccc(C(=O)O)cc23)cc1 (centres undefined) | > 100 µM
25 | NS(=O)(=O)c1ccc(N2N=C(C(F)(F)F)CC2c2c[nH]c3c([N+](=O)[O-])cccc23)cc1 (centres undefined) | > 100 µM
26 | COc1cccc2[nH]cc(C3CC(C(F)(F)F)=NN3c3ccc(S(N)(=O)=O)cc3)c12 (centres undefined) | > 100 µM
27 | NS(=O)(=O)c1ccc(N2N=C(C(F)(F)F)CC2c2c[nH]c3cc([N+](=O)[O-])ccc23)cc1 (centres undefined) | > 100 µM
28 | NS(=O)(=O)c1ccc(N2N=C(C(F)(F)F)CC2c2c[nH]c3ccc(F)cc23)cc1 (centres undefined) | > 100 µM
29 | NS(=O)(=O)c1ccc(-n2nc(C(F)(F)F)cc2-c2c[nH]c3ccccc23)cc1 | > 100 µM
30 | Nc1cccc2[nH]cc(C3CC(C(F)(F)F)=NN3c3ccc(S(N)(=O)=O)cc3)c12 (centres undefined) | > 100 µM
31 | NS(=O)(=O)c1ccc(N2N=C(C(F)(F)F)CC2c2c[nH]c3cc(Cl)ccc23)cc1 (centres undefined) | > 100 µM

target: T3, Polyunsaturated fatty acid lipoxygenase ALOX12 (Homo sapiens) (UniProt P18054); test: Inhibition of LOX12 from human platelets at 10 uM by enzyme immuno assay; procedure, shortened: as §1
T3 sequence (whole entry): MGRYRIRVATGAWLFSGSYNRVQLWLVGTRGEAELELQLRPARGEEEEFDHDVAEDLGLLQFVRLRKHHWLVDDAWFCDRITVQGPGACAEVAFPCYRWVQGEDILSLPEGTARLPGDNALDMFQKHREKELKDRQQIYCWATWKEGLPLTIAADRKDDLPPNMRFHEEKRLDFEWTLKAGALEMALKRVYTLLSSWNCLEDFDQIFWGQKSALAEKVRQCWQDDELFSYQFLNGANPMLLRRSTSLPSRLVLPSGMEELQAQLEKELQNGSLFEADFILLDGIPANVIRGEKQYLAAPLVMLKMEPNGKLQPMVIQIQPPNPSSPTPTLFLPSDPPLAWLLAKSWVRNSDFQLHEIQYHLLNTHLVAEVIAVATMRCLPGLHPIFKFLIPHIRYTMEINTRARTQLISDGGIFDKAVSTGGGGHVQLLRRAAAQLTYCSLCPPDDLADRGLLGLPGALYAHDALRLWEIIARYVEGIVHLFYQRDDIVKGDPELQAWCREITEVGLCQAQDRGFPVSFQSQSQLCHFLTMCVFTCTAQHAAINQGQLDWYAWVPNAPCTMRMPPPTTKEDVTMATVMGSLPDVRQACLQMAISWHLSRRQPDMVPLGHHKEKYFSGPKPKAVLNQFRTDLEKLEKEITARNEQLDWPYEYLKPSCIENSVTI

Row | SMILES | inhibition
32 | NS(=O)(=O)c1ccc(N2N=C(C(F)(F)F)CC2c2c[nH]c3c(Cl)cccc23)cc1 (stereo in doubt; 5f) | 3%
33 | NS(=O)(=O)c1ccc(N2N=C(C(F)(F)F)CC2c2c[nH]c3ccccc23)cc1 (stereo in doubt; 5a) | 5%
34 | CS(=O)(=O)c1ccc(C2=C(c3ccccc3)C(=O)OC2)cc1 | -2%
35 | NS(=O)(=O)c1ccc(N2N=C(C(F)(F)F)CC2c2c[nH]c3cc(Cl)ccc23)cc1 (centres undefined) | -2%

target: T4, Polyunsaturated fatty acid lipoxygenase ALOX15 (Oryctolagus cuniculus) (UniProt P12530); test: Inhibition of LOX15 from rabbit reticulocytes at 10 uM by enzyme immuno assay; procedure, shortened: as §1
T4 sequence (whole entry): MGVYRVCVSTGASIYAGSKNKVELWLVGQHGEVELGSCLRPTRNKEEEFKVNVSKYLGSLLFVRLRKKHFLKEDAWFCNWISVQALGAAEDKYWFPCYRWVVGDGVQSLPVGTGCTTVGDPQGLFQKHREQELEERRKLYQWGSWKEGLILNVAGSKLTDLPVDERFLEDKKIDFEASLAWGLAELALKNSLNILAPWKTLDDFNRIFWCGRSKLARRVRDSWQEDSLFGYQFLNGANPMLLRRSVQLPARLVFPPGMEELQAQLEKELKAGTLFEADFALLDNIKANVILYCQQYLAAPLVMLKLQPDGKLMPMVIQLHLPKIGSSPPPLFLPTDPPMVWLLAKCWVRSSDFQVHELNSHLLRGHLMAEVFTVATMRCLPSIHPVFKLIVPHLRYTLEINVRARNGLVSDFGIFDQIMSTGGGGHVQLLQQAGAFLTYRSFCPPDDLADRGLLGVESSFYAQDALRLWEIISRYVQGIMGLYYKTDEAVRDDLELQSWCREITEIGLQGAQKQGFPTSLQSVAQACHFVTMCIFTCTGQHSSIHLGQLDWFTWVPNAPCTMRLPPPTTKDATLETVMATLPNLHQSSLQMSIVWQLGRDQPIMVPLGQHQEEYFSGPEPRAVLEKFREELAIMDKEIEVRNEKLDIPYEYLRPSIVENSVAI

Row | SMILES | inhibition
36 | NS(=O)(=O)c1ccc(N2N=C(C(F)(F)F)CC2c2c[nH]c3c(Cl)cccc23)cc1 (stereo in doubt; 5f) | 36%
37 | NS(=O)(=O)c1ccc(N2N=C(C(F)(F)F)CC2c2c[nH]c3ccccc23)cc1 (stereo in doubt; 5a) | 31%
38 | CS(=O)(=O)c1ccc(C2=C(c3ccccc3)C(=O)OC2)cc1 | 6%
39 | NS(=O)(=O)c1ccc(N2N=C(C(F)(F)F)CC2c2c[nH]c3cc(Cl)ccc23)cc1 (centres undefined) | 36%
